Published values collected from several papers.
Lines come from different studies, so protocols differ.
Cell line: HepG2
Read-out: cell growth or viability

SMILES | method | time | IC50
Nc1nc(-c2cccc(NC(=O)Nc3cccc(-c4c[nH]c(N)n4)c3)c2)c[nH]1 | XTT | 24 h | 850 µM
N.N.[Cl][Pt][Cl] | MTT | 48 h | 14 µM
Cl.O[C@]12C=C(c3nccc4c3[nH]c3ccccc34)[C@@H]3CCN(CCCC/C=C\CC1)C[C@@]31C[C@@H]3/C=C\CCCCN3[C@H]12 | neutral red | 48 h | 1.55 µg/mL
CC[C@@]1(OC(=O)[C@H](C)N)C(=O)OCc2c1cc1n(c2=O)Cc2cc3cc4c(cc3nc2-1)OCO4 | MTT |  | 0.101 µM
CC1=C(O)C(=O)C=C2C1=CC=C1[C@@]2(C)CC[C@@]2(C)[C@@H]3C[C@](C)(C(=O)OCCCn4cc(C=O)c5ccccc54)CC[C@]3(C)CC[C@]12C | MTT | 48 h | 1.76 µM
O=C(O)CCCc1ccc(N(CCCl)CCCl)cc1 | CCK-8 | 48 h | 15.1 µM
CC[C@@]1(OC(=O)Cc2c(C)n(C(=O)c3ccc(Cl)cc3)c3ccc(OC)cc23)C(=O)OCc2c1cc1n(c2=O)Cc2cc3cc4c(cc3nc2-1)OCO4 | MTT |  | 0.032 µM
[Cl-].[Cl-].[Co+2] | MTT | 48 h | > 150 µM
CC[C@@]1(OC(=O)[C@@H](N)Cc2ccccc2)C(=O)OCc2c1cc1n(c2=O)Cc2cc3cc4c(cc3nc2-1)OCO4 | MTT |  | 0.088 µM
Cl.Cl.Nc1nc(-c2cc(F)cc(NC(=O)Nc3cc(F)cc(-c4c[nH]c(N)n4)c3)c2)c[nH]1 | XTT | 24 h | > 256 µg/mL
CC1=C(O)C(=O)C=C2C1=CC=C1[C@@]2(C)CC[C@@]2(C)[C@@H]3C[C@](C)(C(=O)O)CC[C@]3(C)CC[C@]12C | MTT | 48 h | 1.23 µM
Cc1c2ccncc2c(C)c2c1[nH]c1ccccc12 | MTT | 72 h | 0.45 µg/mL
COc1c2ccoc2cc2oc(=O)ccc12 | WST-1 | 48 h | 18.1 µM
CC[C@@]1(OC(=O)C(C)c2cccc(C(=O)c3ccccc3)c2)C(=O)OCc2c1cc1n(c2=O)Cc2cc3cc4c(cc3nc2-1)OCO4 (some centres unmarked) | MTT |  | 0.364 µM
CCC1(c2ccc(N)cc2)CCC(=O)NC1=O (centres unmarked) | CCK-8 | 48 h | > 50 µM
CC[C@@]1(OC(=O)[C@@H]2CCCN2)C(=O)OCc2c1cc1n(c2=O)Cc2cc3cc4c(cc3nc2-1)OCO4 | MTT |  | 0.263 µM
O=c1ccc2cc3ccoc3cc2o1 | WST-1 | 48 h | 17.2 µM
